In the library only some 1.7% were active in any assay of this set; here they are far more common.
Rtt109 Vps75 = inhibitors of Candida albicans Rtt109/Vps75 histone acetyltransferase | Q5AAJ8 | purified Rtt109/Vps75, ThioGlo CoA-SH fluorescence, 4 h | inhibition, % at 34.9 µM | actives 0.16% (n = 330,000);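 active means inhibition of at least 50% in every replicate; inconclusive means best replicate reaches 50% inhibition but some replicates fall short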
Target sequence (Q5AAJ8 whole entry, looked up): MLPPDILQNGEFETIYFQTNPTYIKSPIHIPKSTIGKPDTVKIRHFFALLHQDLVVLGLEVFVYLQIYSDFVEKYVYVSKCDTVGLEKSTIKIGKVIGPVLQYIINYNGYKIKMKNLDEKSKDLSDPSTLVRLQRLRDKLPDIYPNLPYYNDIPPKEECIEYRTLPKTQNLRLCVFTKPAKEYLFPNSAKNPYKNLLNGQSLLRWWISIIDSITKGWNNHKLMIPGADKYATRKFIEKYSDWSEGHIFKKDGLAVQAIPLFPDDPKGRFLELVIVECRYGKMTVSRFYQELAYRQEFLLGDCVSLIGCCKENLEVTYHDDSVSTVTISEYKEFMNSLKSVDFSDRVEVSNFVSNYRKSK
SKKanGAS inh = SKKanGAS growth inhibition | AID 1662 | actives 1.3% (n = 300,000) | inhibition, % at 7.5 µM | S. pyogenes SKKanGAS, kanamycin growth, BacTiter-Glo, 6 h;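 active means mean replicate score, as percent of positive control median, at least 50; inconclusive means mean below 50 but one replicate at or above 50; inactive means mean and every replicate below 50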;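 further: strain carries kanamycin resistance gene driven by streptokinase promoter and grows in 40 µg/ml kanamycin; loss of luminescence reflects streptokinase promoter inhibition or plain growth inhibition; 0% = median of DMSO wells and 100% = positive control at its reference dose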
FN deposition inh = fibronectin deposition inhibition. AH1F fibroblasts, Alexa488-fibronectin deposition fluorescence, overnight. inhibition, % at 12.6 µM. actives 0.086% (n = 350,000);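 active means mean inhibition across replicates of 30% or more, regardless of how many single replicates reach that level; inconclusive means mean under 30% yet at least half of replicates reach 30%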;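 further: positive control wells lacked labelled fibronectin entirely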
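Material – AH1F fibroblast monolayer, labelled fibronectin deposition · Reagent – labelled fibronectin 24 nM · Timing – 1 h adhesion, overnight exposure · Measured by – fluorescence at 485 nm excitation, 525 nm emission · Read-out – inhibition of fibronectin deposition signal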
PfHsp90 yeast 2 = reduces growth (ATP signal) of yeast expressing P. falciparum Hsp90. S. cerevisiae expressing PfHsp90, BacTiter-Glo ATP, 48 h; yeast lacking PDR1 and PDR3 efflux regulators. inhibition, % at 9.4 µM. actives 0.32% (n = 310,000);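 active means every replicate shows inhibition above about 80%, whatever the replicate mean, limit read from the data; inconclusive means mean inhibition reaches the set limit but some replicate falls short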;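 further: 0% = DMSO neutral controls and 100% = 20 µM radicicol positive controls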
CSC inhib = cancer stem cell inhibition. cancer stem cell-like cells viability, luminescence. actives 1.1% (n = 300,000). inhibition, % at 7.5 µM; in the data active means inhibition above about 75%; inconclusive means no clear call, values can overlap the other calls; tested in HMLE shEcad cells
PglD DTNB = inhibitors of Campylobacter jejuni PglD acetyltransferase | actives 0.098% (n = 360,000) | AID 602405 | purified PglD enzyme, DTNB colorimetric CoA detection | inhibition, % at 12.5 µM; in the data active means inhibition above about 16%, passing the limit was not always enough; inconclusive means no clear call, values can overlap the other calls
Starred values were filed as active, the others as inactive; ? = inconclusive; · = no result given; + = active, no number.

SMILES	Rtt109 Vps75	SKKanGAS inh	FN deposition inh	PfHsp90 yeast 2	CSC inhib	PglD DTNB
CC1=NN(c2ccccc2)C(=O)/C1=C\C=C1\N(C)c2ccccc2C1(C)C	-7	-1	2	17	79*	·
CC(C)C#Cc1cnc2c(c1)C(=O)N([C@@H](C)CO)C[C@@H](C)[C@H](CN(C)C(=O)Cc1ccncc1)O2	·	·	-9	·	·	1
CCC[C@@H]1C[C@@H](C(=O)NC(C(C)Cl)[C@H]2O[C@H](SC)[C@H](O)[C@@H](O)[C@H]2O)N(C)C1 (stereo partly drawn)	-12	106*	-10	2	-17	7
COc1ccc(C(=O)N2CCc3c([nH]c4ccccc34)C2C(F)(F)F)cc1 (stereo not drawn)	-5	52*	1	-2	1	·
CCOC(=O)c1ccc(NC(=O)c2nc[nH]c2C(=O)NCCNC(=O)c2[nH]cnc2C(=O)Nc2ccc(C(=O)OCC)cc2)cc1	2	·	-2	-13	122*	-2
CCOc1ccc(S(=O)(=O)Nc2cc(SCC(=O)O)c(O)c3ccccc23)cc1	6	14	17	7	·	7
COC(=O)c1cc(=O)n(CCc2ccc(OC)c(OC)c2)c(=Nc2ccc(F)c(Cl)c2)s1	5	-1	·	18	110*	0
CC(C)C(=O)Nc1ccc2c(c1)C(=O)N(C)[C@@H]1CC[C@H](CC(=O)NCc3ccccc3F)O[C@@H]1CO2	·	·	-3	·	·	0
O=C(CSc1nc2ccccc2c(=O)n1Cc1ccccc1)Nc1ccc(Br)cc1C(=O)O	4	52*	-1	-11	65	-4
CCC(=O)N1C[C@H](C)[C@@H](OC)CN(C)C(=O)c2ccc(NC(=O)COC)cc2OC[C@H]1C	·	·	-1	·	·	-4
CSc1ccc(/C=C(\C#N)C(=O)NC2CCCCC2C)cc1 (stereo not drawn)	-12	-7	2	9	40	·
CN(C)CC(=O)N[C@H]1CC[C@@H](CCn2cc(C3CC3)nn2)O[C@H]1CO	·	·	8	·	·	3
Cc1cccc(/C=c2\s/c(=C\C(=O)C(C)(C)C)[nH]c2=O)c1	-9	77*	·	-47	44	·
O=C(NNC1=C(C(=O)C(F)(F)F)CCC1)c1ccccc1O	6	87*	·	15	·	·
COc1cccc(S(=O)(=O)N[C@@H]2C=C[C@H](CC(=O)NCc3ccncc3)O[C@@H]2CO)c1	·	·	18	·	·	45
CC(C)(C)c1ccc(CN(Cc2ccco2)Cc2nnnn2C2CCCC2)cc1	8	51*	·	4	-4	·
CC=Cc1ccc2n(c1=O)C[C@H]1[C@H](CO)[C@@H](C(=O)N(C)C)N(CCC(F)(F)F)[C@@H]21 (mixture of isomers)	·	·	·	·	·	-3
Cc1ccc(C(=O)NC(=S)NCc2ccccc2)cc1	-2	-1	2	5	5	6
CC(=O)NC(c1cc(Cl)c2cccnc2c1O)C1CC1 (stereo not drawn)	3	·	14	-10	110*	0
CC1=C(C)/C(=N\OS(=O)(=O)c2ccc(C)cc2)C=CC1=O	109*	·	33*	110*	89*	·
COc1ccc(S(=O)(=O)N(C)C[C@@H]2Oc3c(NC(=O)c4ccc(-c5nccs5)cc4)cccc3C(=O)N([C@@H](C)CO)C[C@H]2C)cc1	·	·	-4	·	·	·
Cc1cc(C)c2nc(NNC(=O)c3ccc(S(=O)(=O)N4CCCCC4)cc3)sc2c1	1	?	23	13	102*	-1
Cc1ccc2nc(-c3ccc(-c4cccc(Cl)c4)cc3)c(NCc3ccccc3)n2c1	7	11	4	5	91*	-5
CC(C)(C)c1ccc(OCc2ccc(C(=O)N/N=C/c3ccc(O)c(O)c3)cc2)cc1	-7	62*	-4	·	89*	·
CO[C@H]1CN(C)C(=O)c2cc(NS(C)(=O)=O)ccc2OC[C@H](C)N(C(=O)c2ccc3c(c2)OCO3)C[C@H]1C	·	·	0	·	·	3
SMILES	Rtt109 Vps75	SKKanGAS inh	FN deposition inh	PfHsp90 yeast 2	CSC inhib	PglD DTNB
Cc1ccc(S(=O)(=O)NCC[C@@H]2CC[C@H](NC(=O)Nc3cccc(F)c3)[C@H](CO)O2)cc1	·	·	-6	·	·	2
CN(CC1CCCO1)S(=O)(=O)c1ccc(C(=O)Nc2nnc(-c3ccccc3)o2)cc1 (stereo not drawn)	-9	84*	-1	20	21	4
O=C(NCc1ccccc1)[C@H]1[C@H](CO)[C@H]2Cn3c(cccc3=O)[C@@H]1N2C(=O)Cc1ccccn1	·	·	-11	·	·	0
Sc1nnc(-c2ccc(Cl)cc2)n1Cc1ccccc1	-1	·	·	-4	76*	3
CCCCN(CCCC)S(=O)(=O)c1ccc(C(=O)Nc2nnc(CSC)o2)cc1	-9	106*	-3	-51	22	6
Cc1nn(CC(=O)NCc2cccnc2)c(C)c1[N+](=O)[O-]	68*	-1	8	2	-10	·
C[C@@H]1CN([C@H](C)CO)C(=O)c2cc(NC(=O)CCC(F)(F)F)ccc2O[C@@H](C)CCCCO[C@H]1CN(C)Cc1ccccc1	·	·	-4	·	·	0
CCCc1cc(=O)[nH]c(SCC(=O)Nc2sc(C(N)=O)c(C)c2C(=O)OCCOC)n1	3	·	-11	8	94*	-2
Cc1ccc2c(c1)S/C(=C\c1cccc[n+]1C)N2CCO	3	1	-7	-20	-15	-4
CC(/C=C/c1ccccc1)=N/NC(=O)c1cccc(Br)c1	-1	87*	-6	-13	39	·
COCc1ccc(-c2c(-c3ccccc3OC)sc3cc4c(cc23)OCO4)cc1	-7	·	-2	-15	20	2
Cc1ccc(C(=O)CSC2=C(C#N)C(c3ccco3)C3=C(CC(C)(C)CC3=O)N2)cc1 (stereo not drawn)	35	25	·	-8	97*	6
COc1ccc2nc(N3C(=O)C(O)=C(C(=O)c4ccco4)C3c3ccc(C)o3)sc2c1 (stereo not drawn)	?	·	-7	·	·	·
CC(C)[C@@H](C)NC(=O)N(C)C[C@@H]1OCc2ccccc2-c2ccccc2C(=O)N([C@@H](C)CO)C[C@@H]1C	·	·	-5	·	·	-3
COc1ccc(NC(=O)N(C)C[C@H]2Oc3c(NC(=O)C4CCOCC4)cccc3C(=O)N([C@H](C)CO)C[C@@H]2C)cc1	·	·	·	·	·	8
COC(=O)C[C@@H]1C=C[C@H](NC(=O)c2ccccc2)[C@H](CO)O1	·	·	·	·	·	1
CN1CCN(c2ncnc3c2c(-c2ccccc2)cn3-c2ccc(F)cc2)CC1	-14	-10	15	-15	23	·
COc1ccc2oc(C(=O)OCC(=O)NC3CCCC3)c(C)c2c1	-2	47	·	2	-8	1
C[C@@]12C(=O)Nc3ccc(F)cc3C(=O)N1[C@H]1c3ccccc3OC[C@@H]1[C@@H]2c1ccccc1	5	·	·	+	21	-3
